Calls of active or inactive are those of the source. The rule behind the calls is not given here.

Test [1] has as its target Voltage-dependent calcium channel alpha2delta subunit (Sus scrofa, UniProt O77773). In words: Displacement of [3H]gabapentin from calcium channel alpha2delta in pig cerebral cortex membrane after 30 mins. Format: cell membranes.
In test [2] the test system is Rattus norvegicus. In words: Antihyperalgesic effect in carrageenan-induced rat inflammatory pain model assessed as reversal of hyperalgesia at 30 mg/kg, po. Format: functional, organism-based. Set-up: dose 30 mg/kg. The method, boiled down: (§1)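 Rats received intraplantar carrageenan in the paw, and thermal hyperalgesia was allowed to form over 2 h, to a paw-withdrawal latency of 2.5 s. Test compound was then given orally. Reversal of hyperalgesia was read as the time to paw withdrawal.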

Test [3] relates to Rattus norvegicus. In words: Analgesic activity in po dosed rat assessed as increase in number shocks received for 10 mins. The class given is functional. Conditions: read-out: MED. The method, boiled down:
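Vogel conflict model: rats were dosed orally at different doses, then placed in a cage with a drinking tube that delivered a shock at each drink. The mean number of shocks per rat was counted over 10 min. The minimum effective dose was taken from significance versus vehicle (P <0.05).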

Test [4] deals with Rattus norvegicus. Briefly: Antihyperalgesic effect in carrageenan-induced rat inflammatory pain model assessed as reversal of hyperalgesia at 1 to 30 mg/kg, po. The class given is functional, organism-based. The method, boiled down: as §1
The subject of test [5] is Rattus norvegicus. In words: Antihyperalgesic effect in carrageenan-induced intrathecal dosed rat inflammatory pain model assessed as reversal of hyperalgesia. Format: functional, organism-based.

Chain of Voltage-dependent calcium channel alpha2delta subunit (O77773 whole entry): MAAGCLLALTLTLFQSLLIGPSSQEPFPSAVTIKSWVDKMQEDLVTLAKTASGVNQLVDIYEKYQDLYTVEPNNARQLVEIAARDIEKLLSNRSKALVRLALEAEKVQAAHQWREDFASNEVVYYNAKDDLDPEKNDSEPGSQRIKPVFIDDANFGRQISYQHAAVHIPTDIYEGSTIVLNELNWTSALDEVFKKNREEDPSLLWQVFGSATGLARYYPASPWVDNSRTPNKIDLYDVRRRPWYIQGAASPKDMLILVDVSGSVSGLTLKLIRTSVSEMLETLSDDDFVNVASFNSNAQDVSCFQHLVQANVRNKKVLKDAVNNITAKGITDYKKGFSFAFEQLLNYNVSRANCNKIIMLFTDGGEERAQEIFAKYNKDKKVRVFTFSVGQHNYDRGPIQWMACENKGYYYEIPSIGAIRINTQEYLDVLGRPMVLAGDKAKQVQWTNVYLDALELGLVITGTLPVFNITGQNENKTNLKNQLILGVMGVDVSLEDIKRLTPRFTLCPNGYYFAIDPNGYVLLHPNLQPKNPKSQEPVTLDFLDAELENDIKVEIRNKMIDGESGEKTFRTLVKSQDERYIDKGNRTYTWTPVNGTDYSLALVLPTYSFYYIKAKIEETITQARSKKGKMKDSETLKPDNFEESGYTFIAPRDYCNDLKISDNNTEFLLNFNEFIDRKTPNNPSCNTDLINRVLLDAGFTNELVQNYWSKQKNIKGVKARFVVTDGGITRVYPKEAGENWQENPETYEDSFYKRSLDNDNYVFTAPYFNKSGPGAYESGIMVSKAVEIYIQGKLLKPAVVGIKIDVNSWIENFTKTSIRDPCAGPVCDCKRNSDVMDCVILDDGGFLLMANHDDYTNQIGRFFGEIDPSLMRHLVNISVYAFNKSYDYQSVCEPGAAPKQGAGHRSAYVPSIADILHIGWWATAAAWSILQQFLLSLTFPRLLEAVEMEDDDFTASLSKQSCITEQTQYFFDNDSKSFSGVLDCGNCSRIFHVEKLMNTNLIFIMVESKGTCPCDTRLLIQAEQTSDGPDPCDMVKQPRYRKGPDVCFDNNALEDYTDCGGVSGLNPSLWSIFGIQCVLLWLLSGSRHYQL

Broadly, the IC50 is the point on the concentration scale where inhibition reaches its midpoint. Regarding `CC[C@@H]1CCC(CN)(CC(=O)O)C1` (stereo not given in full), the half-inhibitory concentration (IC50) in test [1] turned out to be 53 nM.

Take `C[C@@H]1CCC(CN)(CC(=O)O)C1` (stereo not given in full): the IC50 in test [1] amounted to 88 nM.

Regarding `CC[C@H]1CCC(CN)(CC(=O)O)C1` (stereo not given in full), the IC50 in test [1] is 706 nM.

Consider `CC1(C)CCC(CN)(CC(=O)O)C1` (stereo not given), for which the half-inhibitory concentration (IC50) in test [1] is 3180 nM.

As to `C[C@@H]1CC[C@@](CN)(CC(=O)O)C1`, in test [1], the IC50 came to 71 nM. In addition, the result in the test with Rattus norvegicus [2] was Active. The minimal effective dose in the test on Rattus norvegicus [3] was 30 mg/kg.

With `C[C@@H]1CC[C@](CN)(CC(=O)O)C1`, the IC50 in test [1] came to 30 nM. In the test on Rattus norvegicus [4], the result was inactive. The result in the test with Rattus norvegicus [5] was Active. Also, the minimal effective dose with Rattus norvegicus [3] came to 3 mg/kg.

As to `CCC[C@@H]1CCC(CN)(CC(=O)O)C1` (stereo not given in full), the IC50 in test [1] turned out to be 29 nM.

With `CC1CCC(CN)(CC(=O)O)C1` (mixture of isomers), the IC50 in test [1] was determined as 82 nM.

Take `CC(C)(C)C1CCC(CN)(CC(=O)O)C1` (mixture of isomers): in test [1], the concentration for half-maximal inhibition (IC50) is > 10000 nM.

For the compound `CCCC1CCC(CN)(CC(=O)O)C1` (mixture of isomers), the IC50 in test [1] was 69 nM.

In the case of `CC(C)CC1CCC(CN)(CC(=O)O)C1` (mixture of isomers), the IC50 in test [1] was found to be 760 nM.

In the case of `CCC1CCC(CN)(CC(=O)O)C1` (mixture of isomers), the IC50 in test [1] amounted to 55 nM.

In the case of `CCCCC1CCC(CN)(CC(=O)O)C1` (mixture of isomers), the concentration for half-maximal inhibition (IC50) in test [1] is 690 nM.

For the compound `NCC1(CC(=O)O)CCC(c2ccccc2)C1` (mixture of isomers), in test [1], the IC50 was 5060 nM.

For the compound `NCC1(CC(=O)O)CCC(Cc2ccccc2)C1` (mixture of isomers), the IC50 in test [1] stood at 9280 nM.

Turning to `NCC1(CC(=O)O)CCC(CCc2ccccc2)C1` (mixture of isomers), the IC50 in test [1] turned out to be 6230 nM.

Take `CCC[C@H]1CCC(CN)(CC(=O)O)C1` (single isomer, unassigned): in test [1], the IC50 is 1200 nM.

As for `C[C@H]1CCC(CN)(CC(=O)O)C1` (single isomer, unassigned), the half-inhibitory concentration (IC50) in test [1] was found to be 1300 nM.

With `NCC1(CC(=O)O)CCCC1` [GABABUTIN], the concentration for half-maximal inhibition (IC50) in test [1] was determined as 420 nM.

Take `CC(C)C[C@H](CN)CC(=O)O` [PREGABALIN]: the minimal effective dose with Rattus norvegicus [3] was 10 mg/kg.

For the origin of these results see ChEMBL document CHEMBL1153100, “Synthesis and in vivo evaluation of 3-substituted gababutins” (Bioorg Med Chem Lett, 2010).
